Where a SMILES comes first, the peptide text is derived from it.
Legend:
[1] = Metabolic stability in Wistar rat plasma assessed as half life by HPLC analysis; format: ADME, cell-free
Procedure, shortened: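 Peptide at 1 mg/mL in sterile PBS pH 7.4 was mixed 1:1 with thawed, centrifuged Wistar rat plasma supernatant and incubated at 37°C in triplicate. Samples at 0, 1, 2, 3, 4, 6 and 24 h were quenched with acetonitrile and then 2% TFA/water, and analysed by HPLC with inline electrospray MS.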

[2] = molecular target: Kappa-type opioid receptor (Homo sapiens, UniProt P41145); assay: Displacement of [3H]U69593 from human kappa opioid receptor expressed in CHO-K1 cells incubated for 1 hr by 1450 microbeta scintillation counter analysis; format: cell-based
Procedure, shortened: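 Membranes from transiently KOR-transfected CHO-K1 cells (~2 µg/well) used in SPA with 3H-U69,593 (1 nM). Competitor ranged 1 pM–10 µM in 50 mM Tris-HCl pH 7.4, 5 mM MgCl2, 0.1% BSA. Incubated 1 h at room temperature with shaking. Nonspecific binding defined with 10 µM dynorphin A. Sigmoidal dose-response fit; at least three independent experiments in triplicate.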

Chain of Kappa-type opioid receptor (P41145 whole entry): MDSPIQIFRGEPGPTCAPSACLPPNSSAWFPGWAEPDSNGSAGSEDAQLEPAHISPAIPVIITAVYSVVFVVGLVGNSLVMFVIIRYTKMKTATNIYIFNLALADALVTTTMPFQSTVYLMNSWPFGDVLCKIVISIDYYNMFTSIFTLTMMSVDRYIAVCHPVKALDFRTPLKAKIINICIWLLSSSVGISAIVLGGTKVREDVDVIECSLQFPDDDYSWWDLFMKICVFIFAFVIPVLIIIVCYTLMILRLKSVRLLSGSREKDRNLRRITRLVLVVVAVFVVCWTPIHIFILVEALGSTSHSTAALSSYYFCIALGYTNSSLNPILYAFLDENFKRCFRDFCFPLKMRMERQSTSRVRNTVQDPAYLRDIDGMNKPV

SMILES	half-life [1]	Ki [2]
CC[C@H](C)[C@H](NC(=O)[C@H](CCCNC(=N)N)NC(=O)[C@H](CCCNC(=N)N)NC(=O)[C@H](CC(C)C)NC(=O)[C@H](Cc1ccccc1)NC(=O)CNC(=O)CNC(=O)[C@@H](N)Cc1ccc(O)cc1)C(=O)N[C@@H](CCCNC(=N)N)C(=O)N1CCC[C@H]1C(=O)N[C@@H](CCCCN)C(=O)N[C@@H](CC(C)C)C(=O)N[C@@H](CCCCN)C(=O)N[C@@H](Cc1c[nH]c2ccccc12)C(=O)N[C@@H](CC(=O)O)C(=O)N[C@@H](CC(N)=O)C(=O)N[C@@H](CCC(N)=O)C(N)=O	2 h	–
N=C(N)NCCC[C@H](NC(=O)[C@@H](CCCNC(=N)N)NC(=O)[C@@H]1CCC(=O)N1)C(=O)N[C@@H](CCC(N)=O)C(=O)N[C@@H](CC1CCCCC1)C(=O)N[C@H]1CSSC[C@@H](C(N)=O)NC1=O	1.5 h	13 nM
N=C(N)NCCC[C@@H](NC(=O)[C@@H]1Cc2ccccc2CN1)C(=O)N[C@H](CCCNC(=N)N)C(=O)N[C@@H](CCC(N)=O)C(=O)N[C@@H](CC1CCCCC1)C(=O)N[C@H]1CSSC[C@@H](C(N)=O)NC1=O	0.75 h	0.91 nM
CC[C@H](C)[C@H](NC(=O)[C@H](CCC(N)=O)NC(=O)[C@H](CCCNC(=N)N)NC(=O)[C@@H](N)CCCNC(=N)N)C(=O)N[C@H]1CSSC[C@@H](C(N)=O)NC1=O (HELM PEPTIDE1{R.R.Q.I.C.C.[am]}$PEPTIDE1,PEPTIDE1,5:R3-6:R3$$$V2.0)	0.75 h	270 nM
N=C(N)NCCC[C@@H](NC(=O)[C@@H](CCCNC(=N)N)NC(=O)[C@@H]1CCCN1C(=O)c1ccc(Cl)cc1)C(=O)N[C@@H](CCC(N)=O)C(=O)N[C@@H](CC1CCCCC1)C(=O)N[C@H]1CSSC[C@@H](C(N)=O)NC1=O	1 h	0.13 nM
N=C(N)NCCC[C@@H](NC(=O)[C@@H]1CCC(=O)N1)C(=O)N[C@H](CCCNC(=N)N)C(=O)N[C@@H](CCC(N)=O)C(=O)N[C@@H](CC1CCCCC1)C(=O)N[C@H]1C[Se]SC[C@@H](C(N)=O)NC1=O	6 h	7.8 nM
N=C(N)NCCC[C@@H](NC(=O)c1cc2ccccc2cc1N)C(=O)N[C@H](CCCNC(=N)N)C(=O)N[C@@H](CCC(N)=O)C(=O)N[C@@H](CC1CCCCC1)C(=O)N[C@H]1CSSC[C@@H](C(N)=O)NC1=O	1 h	0.64 nM
N=C(N)NCCC[C@@H](NC(=O)[C@@H](CCCNC(=N)N)NC(=O)[C@@H]1CCCN1C(=O)c1ccc2ccccc2c1)C(=O)N[C@@H](CCC(N)=O)C(=O)N[C@@H](CC1CCCCC1)C(=O)N[C@H]1CSSC[C@@H](C(=O)O)NC1=O	0.5 h	229 nM
N=C(N)NCCC[C@H](NC(=O)[C@@H]1CCC(=O)N1)C(=O)N[C@H](CCCNC(=N)N)C(=O)N[C@@H](CCC(N)=O)C(=O)N[C@@H](CC1CCCCC1)C(=O)N[C@H]1CSSC[C@@H](C(N)=O)NC1=O	20 h	16.1 nM
N=C(N)NCCC[C@@H](NC(=O)[C@@H](CCCNC(=N)N)NC(=O)[C@@H]1CCCN1C(=O)c1ccc(Cl)c(Cl)c1)C(=O)N[C@@H](CCC(N)=O)C(=O)N[C@@H](CS)C(=O)N[C@@H](CC1CCCCC1)C(=O)N[C@H]1CSSC[C@@H](C(N)=O)NC1=O	1 h	0.98 nM
COc1ccc(C(=O)N2CCC[C@H]2C(=O)N[C@H](CCCNC(=N)N)C(=O)N[C@H](CCCNC(=N)N)C(=O)N[C@@H](CCC(N)=O)C(=O)N[C@@H](CS)C(=O)N[C@@H](CC2CCCCC2)C(=O)N[C@H]2CSSC[C@@H](C(N)=O)NC2=O)cc1	2 h	0.59 nM
N=C(N)NCCC[C@H](NC(=O)[C@@H](CCCNC(=N)N)NC(=O)[C@@H](CCCNC(=N)N)NC(=O)[C@@H]1CCCN1C(=O)c1ccccc1)C(=O)N[C@@H](CC1CCCCC1)C(=O)N[C@H]1CSSC[C@@H](C(N)=O)NC1=O	12 h	0.23 nM
N=C(N)NCCC[C@@H](NC(=O)[C@H]1NCCc2ccccc21)C(=O)N[C@H](CCCNC(=N)N)C(=O)N[C@@H](CCC(N)=O)C(=O)N[C@@H](CC1CCCCC1)C(=O)N[C@H]1CSSC[C@@H](C(N)=O)NC1=O	0.75 h	1.18 nM
N=C(N)NCCC[C@H](NC(=O)[C@H](CCCNC(=N)N)NC(=O)[C@@H]1CSSC[C@H](NC(=O)[C@@H](N)CC(N)=O)C(=O)N1)C(=O)N[C@@H](CCC(N)=O)C(=O)N[C@@H](CC1CCCCC1)C(=O)N[C@H]1CSSC[C@@H](C(N)=O)NC1=O (HELM PEPTIDE1{N.C.C.R.R.Q.[Cha].C.C.[am]}$PEPTIDE1,PEPTIDE1,2:R3-3:R3|PEPTIDE1,PEPTIDE1,8:R3-9:R3$$$V2.0)	< 0.25 h	1.3 nM
N=C(N)NCCC[C@@H](NC(=O)[C@@H](CCCNC(=N)N)NC(=O)[C@@H]1CCCN1C(=O)c1ccccc1)C(=O)N[C@@H](Cc1ccccc1)C(=O)N[C@@H](CC1CCCCC1)C(=O)N[C@H]1CSSC[C@@H](C(N)=O)NC1=O	–	0.59 nM
C[C@H](NC(=O)[C@H](CCC(N)=O)NC(=O)[C@H](CCCNC(=N)N)NC(=O)[C@H](CCCNC(=N)N)NC(=O)[C@@H]1CSSC[C@H](NC(=O)[C@@H](N)CC(N)=O)C(=O)N1)C(=O)N[C@H]1CSSC[C@@H](C(N)=O)NC1=O (HELM PEPTIDE1{N.C.C.R.R.Q.A.C.C.[am]}$PEPTIDE1,PEPTIDE1,2:R3-3:R3|PEPTIDE1,PEPTIDE1,8:R3-9:R3$$$V2.0)	–	2450 nM
CC[C@H](C)[C@H](NC(=O)[C@H](CCC(N)=O)NC(=O)[C@H](C)NC(=O)[C@H](CCCNC(=N)N)NC(=O)[C@@H]1CSSC[C@H](NC(=O)[C@@H](N)CC(N)=O)C(=O)N1)C(=O)N[C@H]1CSSC[C@@H](C(N)=O)NC1=O (HELM PEPTIDE1{N.C.C.R.A.Q.I.C.C.[am]}$PEPTIDE1,PEPTIDE1,2:R3-3:R3|PEPTIDE1,PEPTIDE1,8:R3-9:R3$$$V2.0)	–	406 nM
C[C@H](NC(=O)[C@@H](CCCNC(=N)N)NC(=O)[C@@H](CCCNC(=N)N)NC(=O)[C@@H]1CCCN1C(=O)c1ccccc1)C(=O)N[C@@H](CC1CCCCC1)C(=O)N[C@H]1CSSC[C@@H](C(N)=O)NC1=O	–	0.29 nM
N=C(N)NCCC[C@@H](NC(=O)c1cccc(Br)c1)C(=O)N[C@H](CCCNC(=N)N)C(=O)N[C@@H](CCC(N)=O)C(=O)N[C@@H](CC1CCCCC1)C(=O)N[C@H]1CSSC[C@@H](C(N)=O)NC1=O	–	5.3 nM
CC[C@H](C)[C@H](NC(=O)[C@H](CCC(N)=O)NC(=O)[C@H](CCCNC(N)=O)NC(=O)[C@H](CCCNC(=N)N)NC(=O)[C@@H]1CSSC[C@H](NC(=O)[C@@H](N)CC(N)=O)C(=O)N1)C(=O)NC1CSSC[C@@H](C(N)=O)NC1=O (single isomer, unassigned)	–	387 nM
N=C(N)NCCC[C@@H](NC(=O)Cc1cccc(Cl)c1)C(=O)N[C@H](CCCNC(=N)N)C(=O)N[C@@H](CCC(N)=O)C(=O)N[C@@H](CC1CCCCC1)C(=O)N[C@H]1CSSC[C@@H](C(N)=O)NC1=O	–	2.1 nM
CC(C)C[C@H](NC(=O)[C@H](CCC(N)=O)NC(=O)[C@H](CCCNC(=N)N)NC(=O)[C@H](CCCNC(=N)N)NC(=O)[C@@H]1CSSC[C@H](NC(=O)[C@@H](N)CC(N)=O)C(=O)N1)C(=O)N[C@H]1CSSC[C@@H](C(N)=O)NC1=O (HELM PEPTIDE1{N.C.C.R.R.Q.L.C.C.[am]}$PEPTIDE1,PEPTIDE1,2:R3-3:R3|PEPTIDE1,PEPTIDE1,8:R3-9:R3$$$V2.0)	–	24 nM
CC(C)[C@H](NC(=O)[C@H](CCC(N)=O)NC(=O)[C@H](CCCNC(=N)N)NC(=O)[C@H](CCCNC(=N)N)NC(=O)[C@@H]1CSSC[C@H](NC(=O)[C@@H](N)CC(N)=O)C(=O)N1)C(=O)N[C@H]1CSSC[C@@H](C(N)=O)NC1=O (HELM PEPTIDE1{N.C.C.R.R.Q.V.C.C.[am]}$PEPTIDE1,PEPTIDE1,2:R3-3:R3|PEPTIDE1,PEPTIDE1,8:R3-9:R3$$$V2.0)	–	664 nM
N=C(N)NCCC[C@@H](NC(=O)[C@@H](CCCNC(=N)N)NC(=O)[C@@H]1CCCN1C(=O)c1ccc(Cl)cc1)C(=O)N[C@@H](CCC(N)=O)C(=O)N[C@@H](CC1CCCCC1)C(=O)N[C@H]1CSSC[C@@H](C(=O)O)NC1=O	–	795 nM
CC[C@H](C)[C@H](NC(=O)[C@H](CCC(N)=O)NC(=O)[C@H](CCCNC(=N)N)NC(=O)[C@H](CCCCN)NC(=O)[C@@H]1CSSC[C@H](NC(=O)[C@@H](N)CC(N)=O)C(=O)N1)C(=O)N[C@H]1CSSC[C@@H](C(N)=O)NC1=O (HELM PEPTIDE1{N.C.C.K.R.Q.I.C.C.[am]}$PEPTIDE1,PEPTIDE1,2:R3-3:R3|PEPTIDE1,PEPTIDE1,8:R3-9:R3$$$V2.0)	–	426 nM
CC[C@H](C)[C@H](NC(=O)[C@H](CCCN=C(N)N)NC(=O)[C@H](CCCN=C(N)N)NC(=O)[C@H](CC(C)C)NC(=O)[C@H](Cc1ccccc1)NC(=O)CNC(=O)CNC(=O)[C@@H](N)Cc1ccc(O)cc1)C(=O)N[C@@H](CCCN=C(N)N)C(=O)N1CCC[C@H]1C(=O)N[C@@H](CCCCN)C(=O)N[C@@H](CC(C)C)C(=O)N[C@@H](CCCCN)C(N)=O	–	0.4 nM
N=C(N)NCCC[C@@H](NC(=O)[C@@H]1CCC(=O)N1)C(=O)N[C@H](CCCNC(=N)N)C(=O)N[C@@H](CCC(N)=O)C(=O)N[C@@H](CC1CCCCC1)C(=O)N[C@H]1CSSCC[C@@H](C(N)=O)NC1=O	–	1570 nM
N=C(N)NCCC[C@@H](NC(=O)[C@@H](CCCNC(=N)N)NC(=O)[C@@H]1CCCN1C(=O)c1ccccc1)C(=O)N[C@@H](CCCCN)C(=O)N[C@@H](CC1CCCCC1)C(=O)N[C@H]1CSSC[C@@H](C(N)=O)NC1=O	–	0.59 nM
CC[C@H](C)[C@H](NC(=O)[C@H](CCC(N)=O)NC(=O)[C@H](CCCNC(=N)N)NC(=O)[C@H](C)NC(=O)[C@@H]1CSSC[C@H](NC(=O)[C@@H](N)CC(N)=O)C(=O)N1)C(=O)N[C@H]1CSSC[C@@H](C(N)=O)NC1=O (HELM PEPTIDE1{N.C.C.A.R.Q.I.C.C.[am]}$PEPTIDE1,PEPTIDE1,2:R3-3:R3|PEPTIDE1,PEPTIDE1,8:R3-9:R3$$$V2.0)	–	170 nM
N=C(N)NCCC[C@@H](NC(=O)[C@@H](CCCNC(=N)N)NC(=O)[C@@H]1CCCN1C(=O)c1ccccc1)C(=O)N[C@@H](CCC(N)=O)C(=O)N[C@@H](CC1CCCCC1)C(=O)N[C@H]1CC(=O)NC[C@@H](C(N)=O)NC1=O	–	233 nM

From ChEMBL document CHEMBL5252514, “Conopeptide-Derived κ-Opioid Agonists (Conorphins): Potent, Selective, and Metabolic Stable Dynorphin A Mimetics with Antinociceptive Properties” (J Med Chem, 2016)
